# Tested on: Kluyveromyces marxianus
# Test: Antifungal activity against Candida kefyr by micro-broth dilution method
# Assay type: functional
# Details: not given
# How it was run: (§1)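 MIC80 by broth microdilution in 96-well format following NCCLS. Compounds were dissolved in DMSO, serially diluted in growth medium, inoculated and incubated at 35 °C. The endpoint was the first well with about 80% growth reduction versus the drug-free well. Values are means of three replicate tests.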
row,SMILES,MIC
1,CC(C)N(Cc1cn(Cc2ccc(Cl)cc2)nn1)CC(O)(Cn1cncn1)c1ccc(F)cc1F (stereo not given),0.25 µg/mL
2,CC(C)N(Cc1cn(Cc2cccc(Br)c2)nn1)CC(O)(Cn1cncn1)c1ccc(F)cc1F (stereo not given),0.0039 µg/mL
3,CC(C)N(Cc1cn(Cc2ccc(Br)cc2)nn1)CC(O)(Cn1cncn1)c1ccc(F)cc1F (stereo not given),0.25 µg/mL

# More lines, in order of falling MIC, values ahead:
row,MIC,SMILES
1,1 µg/mL,Cc1ccc(Cn2cc(CN(CC(O)(Cn3cncn3)c3ccc(F)cc3F)C(C)C)nn2)cc1 (stereo not given)
2,0.0156 µg/mL,CC(C)N(Cc1cn(Cc2ccccc2Br)nn1)CC(O)(Cn1cncn1)c1ccc(F)cc1F (stereo not given)

# Tested on: Trichophyton rubrum
# Test: Antifungal activity against Trichophyton rubrum by micro-broth dilution method
# Assay type: functional
# Details: not given
# How it was run: as §1
row,SMILES,MIC
1,CC(C)N(Cc1cn(Cc2ccc(Cl)cc2)nn1)CC(O)(Cn1cncn1)c1ccc(F)cc1F (stereo not given),0.5 µg/mL
2,CC(C)N(Cc1cn(Cc2cccc(Br)c2)nn1)CC(O)(Cn1cncn1)c1ccc(F)cc1F (stereo not given),0.0625 µg/mL
3,CC(C)N(Cc1cn(Cc2ccc(Br)cc2)nn1)CC(O)(Cn1cncn1)c1ccc(F)cc1F (stereo not given),1 µg/mL

# The remaining lines, values ahead:
row,MIC,SMILES
1,0.25 µg/mL,Cc1ccc(Cn2cc(CN(CC(O)(Cn3cncn3)c3ccc(F)cc3F)C(C)C)nn2)cc1 (stereo not given)
2,< 0.125 µg/mL,CC(C)N(Cc1cn(Cc2ccccc2Br)nn1)CC(O)(Cn1cncn1)c1ccc(F)cc1F (stereo not given)

# Tested on: Cryptococcus neoformans
# Test: Antifungal activity against Cryptococcus neoformans after 72 hrs by micro-broth dilution method
# Assay type: functional
# Details: not given
# How it was run: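 Cryptococcus neoformans tested by NCCLS micro-broth dilution. Compounds were dissolved in DMSO, serially diluted in medium, inoculated and incubated at 35 °C. MIC80 was read at 72 h as the first well showing approximately 80% growth reduction compared with the drug-free well. Values are the mean of three replicate tests.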
row,SMILES,MIC
1,CC(C)N(Cc1cn(Cc2ccc(Cl)cc2)nn1)CC(O)(Cn1cncn1)c1ccc(F)cc1F (stereo not given),4 µg/mL
2,CC(C)N(Cc1cn(Cc2cccc(Br)c2)nn1)CC(O)(Cn1cncn1)c1ccc(F)cc1F (stereo not given),1 µg/mL
3,CC(C)N(Cc1cn(Cc2ccc(Br)cc2)nn1)CC(O)(Cn1cncn1)c1ccc(F)cc1F (stereo not given),8 µg/mL

# Other lines, results leading:
row,MIC,SMILES
1,8 µg/mL,Cc1ccc(Cn2cc(CN(CC(O)(Cn3cncn3)c3ccc(F)cc3F)C(C)C)nn2)cc1 (stereo not given)
2,1 µg/mL,CC(C)N(Cc1cn(Cc2ccccc2Br)nn1)CC(O)(Cn1cncn1)c1ccc(F)cc1F (stereo not given)

# Tested on: Candida albicans
# Test: Antifungal activity against Candida albicans SC5314 after 24 hrs by micro-broth dilution method
# Assay type: functional
# Details: SC5314, 24 h
# How it was run: (§2)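 Broth microdilution per NCCLS on Candida albicans. Compounds were dissolved in DMSO, serially diluted in growth medium, inoculated and incubated at 35 °C. Growth was read at 24 h, and MIC80 was taken as the first well with about 80% growth reduction relative to the drug-free control. Values are the mean of three replicates.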
row,SMILES,MIC
1,CC(C)N(Cc1cn(Cc2ccc(Cl)cc2)nn1)CC(O)(Cn1cncn1)c1ccc(F)cc1F (stereo not given),< 0.125 µg/mL
2,CC(C)N(Cc1cn(Cc2cccc(Br)c2)nn1)CC(O)(Cn1cncn1)c1ccc(F)cc1F (stereo not given),0.25 µg/mL
3,CC(C)N(Cc1cn(Cc2ccc(Br)cc2)nn1)CC(O)(Cn1cncn1)c1ccc(F)cc1F (stereo not given),< 0.125 µg/mL

# Further lines, results first:
row,MIC,SMILES
1,1 µg/mL,Cc1ccc(Cn2cc(CN(CC(O)(Cn3cncn3)c3ccc(F)cc3F)C(C)C)nn2)cc1 (stereo not given)
2,< 0.125 µg/mL,CC(C)N(Cc1cn(Cc2ccccc2Br)nn1)CC(O)(Cn1cncn1)c1ccc(F)cc1F (stereo not given)

# Tested on: Candida parapsilosis
# Test: Antifungal activity against Candida parapsilosis by micro-broth dilution method
# Assay type: functional
# Details: Lodderomyces parapsilosis
# How it was run: as §1
row,SMILES,MIC
1,CC(C)N(Cc1cn(Cc2ccc(Cl)cc2)nn1)CC(O)(Cn1cncn1)c1ccc(F)cc1F (stereo not given),2 µg/mL
2,CC(C)N(Cc1cn(Cc2cccc(Br)c2)nn1)CC(O)(Cn1cncn1)c1ccc(F)cc1F (stereo not given),0.0156 µg/mL
3,CC(C)N(Cc1cn(Cc2ccc(Br)cc2)nn1)CC(O)(Cn1cncn1)c1ccc(F)cc1F (stereo not given),4 µg/mL

# Further lines, results first:
row,MIC,SMILES
1,2 µg/mL,Cc1ccc(Cn2cc(CN(CC(O)(Cn3cncn3)c3ccc(F)cc3F)C(C)C)nn2)cc1 (stereo not given)
2,< 0.125 µg/mL,CC(C)N(Cc1cn(Cc2ccccc2Br)nn1)CC(O)(Cn1cncn1)c1ccc(F)cc1F (stereo not given)

# Tested on: Candida tropicalis
# Test: Antifungal activity against Candida tropicalis by micro-broth dilution method
# Assay type: functional
# Details: not given
# How it was run: as §1
row,SMILES,MIC
1,CC(C)N(Cc1cn(Cc2ccc(Cl)cc2)nn1)CC(O)(Cn1cncn1)c1ccc(F)cc1F (stereo not given),0.5 µg/mL
2,CC(C)N(Cc1cn(Cc2cccc(Br)c2)nn1)CC(O)(Cn1cncn1)c1ccc(F)cc1F (stereo not given),0.25 µg/mL
3,CC(C)N(Cc1cn(Cc2ccc(Br)cc2)nn1)CC(O)(Cn1cncn1)c1ccc(F)cc1F (stereo not given),1 µg/mL

# The remaining lines, values ahead:
row,MIC,SMILES
1,0.25 µg/mL,Cc1ccc(Cn2cc(CN(CC(O)(Cn3cncn3)c3ccc(F)cc3F)C(C)C)nn2)cc1 (stereo not given)
2,< 0.125 µg/mL,CC(C)N(Cc1cn(Cc2ccccc2Br)nn1)CC(O)(Cn1cncn1)c1ccc(F)cc1F (stereo not given)

# Tested on: Candida albicans
# Test: Antifungal activity against Candida albicans Y0109 after 24 hrs by micro-broth dilution method
# Assay type: functional
# Details: Y0109, 24 h
# How it was run: as §2
row,SMILES,MIC
1,CC(C)N(Cc1cn(Cc2ccc(Cl)cc2)nn1)CC(O)(Cn1cncn1)c1ccc(F)cc1F (stereo not given),0.0625 µg/mL
2,CC(C)N(Cc1cn(Cc2cccc(Br)c2)nn1)CC(O)(Cn1cncn1)c1ccc(F)cc1F (stereo not given),1 µg/mL
3,CC(C)N(Cc1cn(Cc2ccc(Br)cc2)nn1)CC(O)(Cn1cncn1)c1ccc(F)cc1F (stereo not given),0.0625 µg/mL

# Results, then the molecule that gave them:
row,MIC,SMILES
1,0.0625 µg/mL,Cc1ccc(Cn2cc(CN(CC(O)(Cn3cncn3)c3ccc(F)cc3F)C(C)C)nn2)cc1 (stereo not given)
2,0.0156 µg/mL,CC(C)N(Cc1cn(Cc2ccccc2Br)nn1)CC(O)(Cn1cncn1)c1ccc(F)cc1F (stereo not given)

# Tested on: Aspergillus fumigatus
# Test: Antifungal activity against Aspergillus fumigatus by micro-broth dilution method
# Assay type: functional
# Details: not given
# How it was run: as §1
row,SMILES,MIC
1,CC(C)N(Cc1cn(Cc2ccc(Cl)cc2)nn1)CC(O)(Cn1cncn1)c1ccc(F)cc1F (stereo not given),> 64 µg/mL
2,CC(C)N(Cc1cn(Cc2cccc(Br)c2)nn1)CC(O)(Cn1cncn1)c1ccc(F)cc1F (stereo not given),> 64 µg/mL
3,CC(C)N(Cc1cn(Cc2ccc(Br)cc2)nn1)CC(O)(Cn1cncn1)c1ccc(F)cc1F (stereo not given),> 64 µg/mL

# More lines, now with the values ahead:
row,MIC,SMILES
1,> 64 µg/mL,Cc1ccc(Cn2cc(CN(CC(O)(Cn3cncn3)c3ccc(F)cc3F)C(C)C)nn2)cc1 (stereo not given)
2,16 µg/mL,CC(C)N(Cc1cn(Cc2ccccc2Br)nn1)CC(O)(Cn1cncn1)c1ccc(F)cc1F (stereo not given)

# Source: ChEMBL document CHEMBL1250476, “Synthesis and antifungal evaluation of novel triazole derivatives as inhibitors of cytochrome P450 14alpha-demethylase” (2010)
